Common to all, as to type: functional
Experiment [1] relates to Mus musculus. As to the kind of experiment: Mean life extension in mice bearing Trypanosoma rhodesiense, after ip administration at 0.4 mmol/kg dose.
Experiment [2] relates to Mus musculus. As to the kind of experiment: (§1) Mean life extension in mice bearing Trypanosoma rhodesiense, after ip administration at a dose of 0.2 mmol/kg. More on the design: unit: days. An outline of the steps: (§2)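 Female CD-1 mice, 6-8 weeks old, 25-35 g, infected ip with about 10^6 freshly isolated trypanosomes in PBSG. At day 3 post-infection they got a single ip dose, dissolved in 50 µL DMSO or in 0.5 mL PBSG adjusted to pH 7.4. Activity is the days of survival beyond vehicle-only controls, as the mean of 4 mice to the nearest day. Parasitemia was monitored to exclude toxic deaths.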

Experiment [3] relates to Mus musculus. As to the kind of experiment: Mean life extension in mice bearing Trypanosoma rhodesiense, after ip administration at 0.9 mmol/kg dose. An outline of the steps: as §2
The subject of experiment [4] is Mus musculus. As to the kind of experiment: Mean life extension was determined in mice bearing Trypanosoma brucei rhodesiense (YTAT 1.1) after administration of 0.2 mmol/kg per dose. An outline of the steps:
(§3)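 Female CD-1 mice, 6-8 weeks old, were infected ip with about 10^6 cells in PBSG. When parasitemia reached about 10^8 cells/mL they got a single 0.2 mmol/kg dose in DMSO. The result is days survived beyond DMSO-only controls, as the mean of 4 animals to the nearest day with SE. Survival of 30 days or more was counted as cure.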

In experiment [5] the test system is Mus musculus. As to the kind of experiment: Mean life extension was determined in mice bearing Trypanosoma brucei (M110) after administration of 0.2 mmol/kg per dose. The method, boiled down: as §3
Experiment [6] concerns Mus musculus. As to the kind of experiment: Mean life extension was determined in mice bearing Trypanosoma evansi (SAK), after administration of 0.2 mmol/kg per dose. The method, boiled down:
as §3

Experiment [7] has as its system Mus musculus. As to the kind of experiment: Mean life extension was determined in mice bearing Trypanosoma evansi (SN) after administration of 0.2 mmol/kg per dose. An outline of the steps:
as §3

The subject of experiment [8] is Mus musculus. As to the kind of experiment: Mean life extension was determined in mice bearing Trypanosoma equiperdum (1559), after administration of 0.2 mmol/kg per dose. The method, boiled down: as §3
The subject of experiment [9] is Mus musculus. As to the kind of experiment: Mean life extension was determined in mice bearing Trypanosoma brucei gambiense (TxTAT 1.0), after administration of 0.2 mmol/kg per dose. An outline of the steps:
as §3

In experiment [10] the test system is Mus musculus. As to the kind of experiment: Mean life extension in mice bearing Trypanosoma rhodesiense, after ip administration at 0.5 mmol/kg dose. The method, boiled down:
as §2

Experiment [11] has as its system Mus musculus. As to the kind of experiment: Mean life extension in mice bearing Trypanosoma rhodesiense, after ip administration at a dose of 0.5 mmol/kg.
Experiment [12] deals with Mus musculus. Described as §1. The method, boiled down: as §2

Data on 16 compounds can be found in ChEMBL document CHEMBL1124829, “Methylating agents as trypanocides” (1990).

Molecules are shown by their SMILES. Bounds are passed on as bounds.

For `CN(N=O)C(N)=O` [N-METHYL-N-NITROSUREA], the results for the Mean life extension with Mus musculus [1] and in the experiment with Mus musculus [2] were above 30 and 8, respectively.

Take `COc1ccc(S(=O)(=O)NN(C)S(C)(=O)=O)cc1`: in the experiment on Mus musculus [2], the Mean life extension was determined as 4. In the case of `COS(=O)(=O)OC` [SULFURIC ACID DIMETHYL ESTER], the Mean life extension in the experiment on Mus musculus [2] was 3. The compound `COS(C)(=O)=O` [METHANESULFONIC ACID METHYL ESTER] gave a Mean life extension with Mus musculus [2] of 1.

Consider `CNNCc1ccc(C(=O)NC(C)C)cc1` [PROCARBAZINE], for which the Mean life extension with Mus musculus [3] is listed as above 30; in the experiment with Mus musculus [2], 5. Compound `CCOS(=O)(=O)OCC` [SULFURIC ACID DIETHYL ESTER] registered a Mean life extension in the experiment with Mus musculus [2] of 0. In the case of `CN(NS(C)(=O)=O)S(C)(=O)=O`, the Mean life extension was 12 in the experiment with Mus musculus [4]; 11 in the experiment on Mus musculus [5]; above 30 in the experiment on Mus musculus [6]; 12 with Mus musculus [7]; 12 with Mus musculus [2]; 12 in the experiment with Mus musculus [8]. Further, the Mean life extension in the experiment on Mus musculus [9] is on record as 13. `O=S(=O)(NNS(=O)(=O)c1ccccc1)c1ccccc1` showed a Mean life extension in the experiment on Mus musculus [2] of 0. In the experiment on Mus musculus [2], `CNNC.Cl.Cl` displayed a Mean life extension of 4.

In the experiment with Mus musculus [2], `CN(NC(=O)c1ccccc1)C(=O)c1ccccc1` came in with a Mean life extension of 0.

Regarding `CN(C)/N=N/c1[nH]cnc1C(N)=O` [DACARBAZINE], the figures for the Mean life extension with Mus musculus [2] and in the experiment with Mus musculus [10] were 6 and above 30, respectively. The compound `CCNNCC.Cl.Cl` returned a Mean life extension with Mus musculus [2] of 0.

In turn, `Cl.Cl.NN` [HYDRAZINE DIHYDROCHLORIDE] registered a Mean life extension in the experiment with Mus musculus [11] of 0. `CNN.Cl.Cl`: the Mean life extension with Mus musculus [11] is 1.

For `CN(N=O)C(=O)N[C@@H](C=O)[C@@H](O)[C@H](O)[C@H](O)CO` [STREPTOZOCIN], the Mean life extension with Mus musculus [12] turned out to be 4. Turning to `CN(NS(=O)(=O)c1ccccc1)S(=O)(=O)c1ccccc1`, in the experiment with Mus musculus [2], the Mean life extension is on record as 5.
